Experimental findings from ChEMBL document CHEMBL2034955, “Thieno[3,2-b]thiophene-2-carboxylic acid derivatives as GPR35 agonists” (Bioorg Med Chem Lett, 2012) are described below.

Assay [1] addresses T1, G-protein coupled receptor 35 (Homo sapiens, UniProt Q9HC97). As to the kind of experiment: Agonist activity at GPR35 in human HT-29 cells by dynamic mass redistribution assay relative to zaprinast. It counts as functional, cell-based.
For assay [2], the target named is T1, G-protein coupled receptor 35. As to the kind of experiment: Agonist activity at GPR35 in human HT-29 cells by dynamic mass redistribution assay. It counts as functional, cell-based.
Assay [3] has the same target. As to the kind of experiment: Agonist activity at GPR35 in human U20S cells expressing beta-lactamase and Gal4-VP16 transcription factor assessed as beta arrestin translocation after 5 hrs by Tango assay. Type of assay: functional, cell-based, U2OS. An outline of the steps: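 Tango GPR35-bla U2OS cells seeded at 10,000/well and cultured overnight in DMEM with 10% dialyzed FBS. Ligand stimulation 5 h at 37 °C/5% CO2, then LiveBLAzer FRET B/G substrate loading for 2 h. EC50 from monophasic sigmoidal fit. Two independent runs, each in duplicate (n = 4).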

The target is the same in assay [4]. Kind of assay: Agonist activity at GPR35 in human U2OS cells expressing beta-lactamase and Gal4-VP16 transcription factor assessed as beta arrestin translocation after 5 hrs by Tango assay relative to zaprinast. Type of assay: functional, cell-based. The method in brief: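 Tango GPR35-bla U2OS cells seeded at 10,000/well and cultured overnight in DMEM with 10% dialyzed FBS. Ligand stimulation 5 h at 37 °C/5% CO2, then LiveBLAzer FRET B/G substrate loading for 2 h. […] EC50 from monophasic sigmoidal fit. Two independent runs, each in duplicate (n = 4).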

For assay [5] the target is unchanged. As to the kind of experiment: Agonist activity at GPR35 in human HT-29 cells at 125 nM by dynamic mass redistribution assay in presence of CID 2745687. Type of assay: functional, cell-based. An outline of the steps:
(§1)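 Native HT-29 cells seeded at 32,000/well and cultured overnight to confluence in McCoy's 5a with 10% FBS at 37 °C/5% CO2, washed twice and held in 1x HBSS for 1 h. CID 2745687 was pre-incubated 10 min at varying doses, then agonist added at a fixed dose. DMR amplitude read 10 min poststimulation, background corrected. Two independent runs, each in duplicate (n = 4).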

The target is the same in assay [6]. Kind of assay: Agonist activity at GPR35 in human U20S cells expressing beta-lactamase and Gal4-VP16 transcription factor assessed as beta arrestin translocation at 10 uM after 5 hrs by Tango assay in the presence of ML-145. Type of assay: functional, cell-based. The following applies: U2OS. An outline of the steps:
(§2)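 Tango antagonist format in GPR35-bla U2OS cells. Agonist at a fixed dose was combined with varying ML-145 doses, followed by 5 h stimulation at 37 °C and 2 h FRET B/G substrate loading. Coumarin/fluorescein ratio read out, with IC50 derived. Two independent runs, each in duplicate (n = 4).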

Assay [7] has the same target. Kind of assay: Agonist activity at GPR35 in human HT-29 cells assessed as receptor internalization at 12.5 uM after 1 hr by confocal microscopy. It counts as functional, cell-based. The method in brief: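 HT-29 cells treated 1 h with agonist in assay vehicle containing 0.1% DMSO (vehicle control), then permeabilized and immunostained with anti-GPR35 plus fluorescent secondary antibody. Internalization judged from confocal fluorescence images.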

The target is the same in assay [8]. As to the kind of experiment: Agonist activity at GPR35 in human HT-29 cells at 250 nM by dynamic mass redistribution assay in presence of CID 2745687. Type of assay: functional, cell-based. An outline of the steps:
as §1

Assay [9] shares this target. Kind of assay: Agonist activity at GPR35 in human U20S cells expressing beta-lactamase and Gal4-VP16 transcription factor assessed as beta arrestin translocation at 20 uM after 5 hrs by Tango assay in the presence of ML-145. Type of assay: functional, cell-based. The following applies: U2OS. An outline of the steps: as §2
Assay [10] has the same target. As to the kind of experiment: Agonist activity at GPR35 in human U20S cells expressing beta-lactamase and Gal4-VP16 transcription factor assessed as beta arrestin translocation at 64 uM after 5 hrs by Tango assay in the presence of ML-145. It counts as functional, cell-based. Conditions: U2OS. The method in brief: as §2
The target is the same in assay [11]. Kind of assay: Agonist activity at GPR35 in human U20S cells expressing beta-lactamase and Gal4-VP16 transcription factor assessed as beta arrestin translocation at 100 uM after 5 hrs by Tango assay in the presence of ML-145. Conditions: U2OS. It counts as functional, cell-based. The method in brief:
as §2

The target is the same in assay [12]. As to the kind of experiment: Agonist activity at GPR35 in human HT-29 cells at 2 uM by dynamic mass redistribution assay in presence of CID 2745687. It counts as functional, cell-based. An outline of the steps:
as §1

Calls of active or inactive are those of the source. The calls are words filed in the database; no cut-off is given here.

T1 sequence (Q9HC97 whole entry): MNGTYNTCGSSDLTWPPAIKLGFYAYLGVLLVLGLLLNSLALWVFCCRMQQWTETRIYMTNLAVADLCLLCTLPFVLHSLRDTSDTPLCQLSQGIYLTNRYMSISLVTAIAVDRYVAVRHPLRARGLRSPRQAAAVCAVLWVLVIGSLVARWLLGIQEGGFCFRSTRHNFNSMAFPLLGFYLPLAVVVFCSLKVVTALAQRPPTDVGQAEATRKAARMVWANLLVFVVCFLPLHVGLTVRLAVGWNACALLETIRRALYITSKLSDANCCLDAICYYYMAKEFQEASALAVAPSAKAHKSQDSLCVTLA

A word on the EC50: it is the midpoint of the concentration-response curve. Regarding `C#Cc1csc2c(C)c(C(=O)O)sc12`, the results for the Efficacy in assay [1] and in assay [4] were 257 pm and 102%, respectively. The EC50 in assay [2] (read-out: EC50) amounted to 1.48 µM; in assay [3] (read-out: EC50), 54.8 µM.

For `Cc1c(C(=O)O)[nH]c2c(C3CC3)csc12`, the Efficacy in assay [1] stood at 228 pm; in assay [4], 35%. The values for the EC50 in [2] (read-out: EC50) and in assay [3] (read-out: EC50) were 8.37 µM and 119 µM, respectively.

For `O=C(O)c1sc2c(Br)c(Br)sc2c1O`, the Efficacy amounted to 228 pm in [1] and 96% in assay [4]. In addition, the Activity result in [2] was “Dose-dependent effect”. Besides, the results for the EC50 in [2] (read-out: EC50) and in assay [3] (read-out: EC50) were 0.016 µM and 2.46 µM, respectively. For the same compound, the outcome in assay [5] and in [6] was inactive.

For `O=C(O)c1sc2c(Br)csc2c1C1CC1`, the Efficacy in [1] came out at 246 pm; in assay [4], 46%. For the same compound, the EC50 in assay [2] (read-out: EC50) was determined as 2.63 µM; in assay [3] (read-out: EC50) it was 504 µM.

For the compound `Cc1c(C(=O)O)sc2c(-c3cccnc3)csc12`, the Efficacy in assay [1] was determined as 223 pm; in assay [4], 118%. In [7], the outcome was Active. The EC50 in [2] (read-out: EC50) worked out at 0.24 µM; in assay [3] (read-out: EC50), 11.8 µM.

In the case of `O=C(O)c1cc(=O)c2ccccc2[nH]1` [TRANSTORINE], the Efficacy in [1] is 202 pm; in assay [4] it was > 60%. In addition, the EC50 in assay [2] (ht-29, read-out: EC50) was 152 µM; in [3] (read-out: EC50), > 500 µM.

With `Cc1c(C(=O)O)sc2c(Br)csc12`, the results for the Efficacy in assay [1] and in assay [4] were 290 pm and 113%, respectively. Besides, the Activity result in assay [2] was “Dose-dependent effect”. Further, the values for the EC50 in assay [2] (read-out: EC50) and in assay [3] (read-out: EC50) were 0.061 µM and 8.3 µM, respectively. Also, the result in assay [8] and in [9] was inactive.

As for `O=C(O)c1sc2ccsc2c1O`, the Efficacy amounted to 159 pm in assay [1] and 64% in [4]. Also, the EC50 in [2] (read-out: EC50) was 9.78 µM; in assay [3] (read-out: EC50) it was 340 µM.

As to `Cc1c(C(=O)O)[nH]c2c(Br)csc12`, the Efficacy in assay [1] amounted to 222 pm; in [4], 24%. In addition, the results for the EC50 in assay [2] (read-out: EC50) and in assay [3] (read-out: EC50) were 11.8 µM and 113 µM, respectively.

As for `Cc1c(C(=O)O)sc2c(-c3cn[nH]c3)csc12`, the Efficacy in [1] was determined as 180 pm; in [4], 102%. The concentration giving a half-maximal response (EC50) turned out to be 0.37 µM in assay [2] (read-out: EC50) and 52.5 µM in [3] (read-out: EC50).

For the compound `Cc1c(C(=O)O)sc2c(C3CC3)csc12`, the Efficacy in assay [1] was determined as 262 pm; in assay [4], 101%. The values for the EC50 in assay [2] (read-out: EC50) and in assay [3] (read-out: EC50) were 0.95 µM and 52.4 µM, respectively.

With `Cc1sc2c(C)c(C(=O)O)sc2c1Br`, the Efficacy is 268 pm in assay [1] and 52% in [4]. In addition, the EC50 came out at 1.29 µM in [2] (read-out: EC50) and 22.2 µM in assay [3] (read-out: EC50).

On to `CCOC(=O)c1sc2c(Br)c(Br)sc2c1C(F)(F)F`, for which the EC50 result in [2] (ht-29) and in assay [3] (u2os) was “Not Active” each time.

Turning to `Cc1c(C(=O)O)n(C)c2c(Br)csc12`, the results for the Efficacy in assay [1] and in assay [4] were 290 pm and 77%, respectively. The EC50 in [2] (read-out: EC50) was 5.3 µM; in assay [3] (read-out: EC50), 87.5 µM.

As for `Cc1c(C(=O)O)[nH]c2c(-c3cccnc3)csc12`, the Efficacy came out at 210 pm in [1] and 120% in assay [4]. In addition, the concentration giving a half-maximal response (EC50) in [2] (read-out: EC50) turned out to be 0.63 µM; in assay [3] (read-out: EC50), 26.9 µM. In assay [10], the result was inactive.

`Cc1c(C(=O)O)sc2c(-c3ccsc3)csc12`: the Efficacy in [1] was determined as 232 pm; in [4], 107%. Further, the EC50 in [2] (read-out: EC50) turned out to be 0.26 µM; in [3] (read-out: EC50), 17.6 µM. For the same compound, the outcome in [11] was inactive.

As for `Cc1c(C(=O)O)sc2c(Br)c(Br)sc12`, the Efficacy in assay [1] turned out to be 232 pm; in assay [4], 52%. Besides, in assay [2], the Activity result was “Dose-dependent effect”. The EC50 in [2] (read-out: EC50) was 0.7 µM; in assay [3] (read-out: EC50) it was 36.5 µM. Further, in assay [12], the outcome was inactive.

In the case of `O=C(O)c1sc2c(Br)csc2c1Cl`, the Efficacy in assay [1] is 262 pm; in [4] it was 68%. In addition, the EC50 in [2] (read-out: EC50) turned out to be 1.03 µM; in assay [3] (read-out: EC50), 39.2 µM.

Turning to `O=C(O)c1sc2c(Br)c(Br)sc2c1C(F)(F)F`, the Efficacy was found to be 230 pm in assay [1] and 52% in assay [4]. Besides, the EC50 amounted to 0.51 µM in [2] (read-out: EC50) and 31.1 µM in [3] (read-out: EC50).
